In the library only some 3.1% were active in any assay of this set; here they are far more common.
Myeloid diff MLP: promotes myeloid progenitor differentiation; ER-HoxA9 myeloid progenitors, lysozyme-GFP differentiation, flow cytometry; calls only at 10 µM; actives 1% (n = 360,000); AID 624256;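 active = normalized GFP-positive differentiation at or above the plate's own cutoff, the solvent-only control mean plus 3 SD; inconclusive = no clear call, values can overlap the other calls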;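 also: cells exposed to compound for four days before flow analysis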
CTSL1 counter: counter-screen for PFM18AAP inhibitors: inhibitors of F. hepatica cathepsin L1 | inhibition, % at 5.96 µM | actives 0.49% (n = 300,000) | recombinant F. hepatica cathepsin L1, Z-Leu-Arg-MCA fluorescence;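 active = inhibition above the mean of all tested compounds plus 3 SD, set per screening campaign, cut at about 17% in these data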
PP5 primary: inhibitors of human protein phosphatase 5 (PP5). P53041. purified PP5c, OMFP substrate fluorescence. inhibition, % at 6.7 µM. actives 0.18% (n = 320,000). AID 1987;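 active = inhibition above the campaign's mean inhibition across all tested compounds plus 3 SD, cut at about 9.5% in these data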
NadD block: inhibitors of Staphylococcus aureus NadD; purified NadD enzyme, colorimetric absorbance read-out; inhibition, % at 20 µM; actives 0.78% (n = 360,000); AID 602399; in the data active = inhibition above about 26%
PP1 inh: counter-screen for PP5 inhibitors: inhibitors of human PP1-alpha; actives 0.9% (n = 320,000); purified PP1alpha, OMFP fluorescence; inhibition, % at 6.7 µM; P62136;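 active = inhibition above the mean inhibition of all tested compounds plus 3 SD, computed separately for each screening campaign, cut at about 15% in these data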
Target sequence (P62136 whole entry, looked up): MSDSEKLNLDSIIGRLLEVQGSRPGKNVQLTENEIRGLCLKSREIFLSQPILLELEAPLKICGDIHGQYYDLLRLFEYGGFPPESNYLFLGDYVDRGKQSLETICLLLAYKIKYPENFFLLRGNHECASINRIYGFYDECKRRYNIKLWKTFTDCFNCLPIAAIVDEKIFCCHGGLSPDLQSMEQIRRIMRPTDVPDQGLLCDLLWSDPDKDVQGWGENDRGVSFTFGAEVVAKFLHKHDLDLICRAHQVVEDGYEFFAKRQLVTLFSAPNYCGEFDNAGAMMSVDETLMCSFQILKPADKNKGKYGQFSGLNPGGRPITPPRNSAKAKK
core dimer inh: HCV core protein dimerization inhibition; inhibition, % at 5 µM; actives 0.33% (n = 300,000); TR-FRET GST/Flag-core106 dimerization, 1536-well; AID 1899;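 active = inhibition above the mean of all tested compounds plus 3 SD, set per screening campaign, cut at about 45% in these data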
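Assay system: Tagged HCV core106 pair (GST and Flag) | Buffer or medium: KF-containing HEPES buffer, pH 7.45, DTT, CHAPS, BSA | Also added: Eu donor and XL665 acceptor anti-tag antibodies | Dosing: One concentration, 5 µM, in 0.5% DMSO | Timing: 4 h at 22.5 °C | Technique: TR-FRET 671 and 617 nm emission | Repeats: Singlicate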
Each line names hits and unclear results; the compound was inactive in the other large screens.

Cc1ccc(-c2csc(NC(=O)CSc3nc4ccccc4[nH]3)n2)cc1	none (no result: CTSL1 counter, PP5 primary, PP1 inh, core dimer inh)
CCN1CCc2c(sc(NC(=O)Nc3ccc(Cl)c(Cl)c3)c2C(N)=O)C1	Myeloid diff MLP active
Cc1c(C#N)c(N)c(C(=O)c2ccccc2)n1Cc1ccccc1	none
NC(CSC(c1ccccc1)(c1ccccc1)c1cccc2ccccc12)C(=O)O (stereo not given)	NadD block 41.7 (no result: CTSL1 counter, PP5 primary, PP1 inh, core dimer inh)
O=C(CCCC(=O)Nc1cccc(Br)c1)N/N=C/c1cc([N+](=O)[O-])ccc1O	PP1 inh 16
CCOc1ccc(NS(=O)(=O)c2ccc3c(c2)CCN3C(C)=O)cc1	Myeloid diff MLP active
Oc1ccccc1-c1nc(NCc2ccco2)c2ccccc2n1	none
COc1ccc(/C=C/c2nc3ccccc3c(=O)n2-c2cccc(C(=O)O)c2)cc1	CTSL1 counter 19
O=C(COC(=O)CNC(=O)C1CCCCC1)Nc1ccc(Cl)cc1F	CTSL1 counter 34
COC(=O)c1[nH]c2c(c1C)C(=O)CC(c1cc(OC)ccc1OC)C2 (stereo not given)	Myeloid diff MLP active
COc1ccc(C2=CC(=O)C[C@H](c3ccc(F)cc3)C2)cc1OC	none (no result: CTSL1 counter, core dimer inh)
COCCn1c(N)c(N(Cc2ccccc2)C(=O)c2ccc(N3CCCC3=O)cc2)c(=O)[nH]c1=O	none (no result: CTSL1 counter, PP5 primary, PP1 inh, core dimer inh)
N#Cc1c(N)n(CCNC(=O)c2cccs2)c2nc3ccccc3nc12	Myeloid diff MLP active
OC[C@@H]1CN(Cc2ccncc2)C[C@H](n2cnc3c(NCc4ccco4)ncnc32)O1	none (no result: CTSL1 counter, PP5 primary, PP1 inh, core dimer inh)
Cc1ccc(N2CCN(S(=O)(=O)c3c(C)nc4sccn4c3=O)CC2C)cc1 (stereo not given)	none (no result: CTSL1 counter, PP5 primary, PP1 inh, core dimer inh)
COc1cccc(NC(=O)CN(C)C(=O)c2ccccc2OCc2c(C)noc2C)c1	CTSL1 counter 27
Cc1ccc(/C=C2\SC(=S)N(NS(=O)(=O)c3ccc(C)cc3)C2=O)cc1	none
CC1=NN(C(N)=S)C(=O)C1N=Nc1c(C)cc(C)cc1C (stereo not given)	PP1 inh 17
C=CCNCC(O)COc1ccc(C(C)=O)cc1OC (stereo not given)	none
CN1CCN(C(=O)c2ccc3c(c2)N(Cc2ccc(Cl)cc2)C(=O)c2ccccc2S3=O)CC1 (stereo not given)	Myeloid diff MLP active
O=C(/C=C/c1ccccc1O)c1ccc(Cl)cc1	PP1 inh 17
CC(C)c1ccccc1OCC(=O)Nc1cc(S(=O)(=O)N2CCOCC2)ccc1N1CCCC1	none
CC1CCc2sc(C(=O)NN)cc2C1 (stereo not given)	none
COc1ccc([N+](=O)[O-])cc1C1NN=C(c2ccccc2O)S1 (stereo not given)	NadD block 34.8
CCn1c(C)c(C(=O)c2ccccc2)c(C#N)c1C(=O)O	CTSL1 counter 18.1 (no result: Myeloid diff MLP)
N#CC1=C(N)N(c2ccc(F)cc2)C2=C(C1c1ccc(O)cc1)S(=O)(=O)CC2 (stereo not given)	Myeloid diff MLP active (no result: CTSL1 counter, PP5 primary, PP1 inh, core dimer inh)
Cc1ccc(SCC(=O)OCC(=O)N(C)CC(=O)Nc2ccccc2Cl)cc1C	none
CCOc1ncccc1C(=O)NNC(=O)c1cccc(S(=O)(=O)N2CCOCC2)c1	none (no result: CTSL1 counter, PP5 primary, PP1 inh, core dimer inh)
C#CCN(C[C@@H](CC(C)C)NC(=O)OC(C)(C)C)S(=O)(=O)c1ccc(Br)cc1F	none (no result: CTSL1 counter, PP5 primary, PP1 inh, core dimer inh)
O=C(c1cc(COc2c(F)cccc2F)on1)N1CC[C@@H]2CCCC[C@H]2C1	none (no result: CTSL1 counter, PP5 primary, PP1 inh, core dimer inh)
Cc1ccc(-c2[nH]c(-c3ccccc3)nc2SCC(=O)NCC2CCCO2)cc1 (stereo not given)	none
CC(C)(C)S(=O)N1Cc2cc(C(=O)NCc3ccc4c(c3)OCO4)nc(-c3cccc(-c4ccccc4)c3)c2[C@@H]1CCO (stereo not given in full)	none (no result: CTSL1 counter, PP5 primary, PP1 inh, core dimer inh)
CC(C)[C@H](NC(=O)OC(C)(C)C)c1nnc(S(=O)(=O)Cc2c(F)cccc2Cl)o1	CTSL1 counter 41 (no result: Myeloid diff MLP)
Cc1cccc(Cc2nc3ccccc3[nH]2)c1	none (no result: CTSL1 counter, PP5 primary, PP1 inh, core dimer inh)
O=C(Cc1cccs1)NCc1ccccc1Br	none
CC(C)CC(=O)O/N=C1\C(=O)N(Cc2ccc(Cl)cc2)c2ccc([N+](=O)[O-])cc21	PP1 inh 16.6 (no result: Myeloid diff MLP, NadD block)
Cc1cc(C)cc(N2Cc3ccccc3C2)c1	core dimer inh 62
